Results taken from ChEMBL document CHEMBL1157144, “Novel 16-membered macrolides modified at C-12 and C-13 positions of midecamycin A1 and miokamycin. Part 1: Synthesis and evaluation of 12,13-carbamate and 12-arylalkylamino-13-hydroxy analogues” (2008).
Values after ≈ are worked out from the molar mass of the structure shown.

What was measured:
Type in all cases: functional
Staphylococcus aureus [1] = assay: Antibacterial activity against standard Staphylococcus aureus after 20 hrs by agar dilution method
Summary of the method: (§1)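 Agar dilution MIC. The inoculum came from a seed culture in Sensitivity test broth. A 5 µl portion of a cell suspension of about 10^6 CFU/ml was inoculated onto Sensitivity disk agar supplemented with 5% horse blood. Plates were incubated at 37 °C for 20 h, then MIC was read.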

Staphylococcus aureus [2] = assay: Antibacterial activity against susceptible Staphylococcus aureus after 20 hrs by agar dilution method; summary of the method: as §1
Staphylococcus aureus [3] = assay: Antibacterial activity against ermA-constitutive resistant Staphylococcus aureus after 20 hrs by agar dilution method; summary of the method: as §1
Staphylococcus aureus [4] = assay: Antibacterial activity against ermB-inducible resistant Staphylococcus aureus after 20 hrs by agar dilution method; summary of the method: as §1
Staphylococcus aureus [5] = assay: Antibacterial activity against ermC-inducible resistant Staphylococcus aureus after 20 hrs by agar dilution method; summary of the method: as §1
Streptococcus pneumoniae [6] = assay: Antibacterial activity against susceptible Streptococcus pneumoniae after 20 hrs by agar dilution method
Summary of the method: (§2)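 MIC by agar dilution. Strains grown on blood agar plates for seed culture. About 5 µl of a suspension of roughly 10^6 CFU/ml spotted onto Sensitivity disk agar with 5% horse blood. Plates incubated at 37 °C for 20 h, then MIC read.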

Streptococcus pneumoniae [7] = assay: Antibacterial activity against ermB-constitutive resistant Streptococcus pneumoniae after 20 hrs by agar dilution method
Summary of the method: (§3)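 Agar dilution MIC. Streptococcal strains were pre-cultured on blood agar plates. A 5 µl portion of a cell suspension of about 10^6 CFU/ml was inoculated onto Sensitivity disk agar supplemented with 5% horse blood. Plates were incubated at 37 °C for 20 h, then MIC was read.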

Streptococcus pneumoniae [8] = assay: Antibacterial activity against ermB-inducible resistant Streptococcus pneumoniae after 20 hrs by agar dilution method; summary of the method: as §3
Streptococcus pneumoniae [9] = assay: Antibacterial activity against mefE efflux-resistant Streptococcus pneumoniae after 20 hrs by agar dilution method; summary of the method: as §3
Streptococcus pyogenes [10] = assay: Antibacterial activity against ermB-constitutive resistant Streptococcus pyogenes after 20 hrs by agar dilution method; summary of the method: as §3
Streptococcus pyogenes [11] = assay: Antibacterial activity against mefE efflux-resistant Streptococcus pyogenes after 20 hrs by agar dilution method; summary of the method: as §3
Moraxella catarrhalis = assay: Antibacterial activity against standard Moraxella catarrhalis after 20 hrs by agar dilution method; summary of the method: as §2
Haemophilus influenzae [12] = assay: Antibacterial activity against standard Haemophilus influenzae after 20 hrs by agar dilution method; summary of the method: as §2
Haemophilus influenzae [13] = assay: Antibacterial activity against susceptible Haemophilus influenzae after 20 hrs by agar dilution method; summary of the method: as §2

Row | Compound | MIC (Staphylococcus aureus [1]) [µg/mL] | MIC (Staphylococcus aureus [2]) [µg/mL] | MIC (Staphylococcus aureus [3]) [µg/mL] | MIC (Staphylococcus aureus [4]) [µg/mL] | MIC (Staphylococcus aureus [5]) [µg/mL] | MIC (Streptococcus pneumoniae [6]) [µg/mL] | MIC (Streptococcus pneumoniae [7]) [µg/mL] | MIC (Streptococcus pneumoniae [8]) [µg/mL] | MIC (Streptococcus pneumoniae [9]) [µg/mL] | MIC (Streptococcus pyogenes [10]) [µg/mL] | MIC (Streptococcus pyogenes [11]) [µg/mL] | MIC (Moraxella catarrhalis) [µg/mL] | MIC (Haemophilus influenzae [12]) [µg/mL] | MIC (Haemophilus influenzae [13]) [µg/mL]
1 | CCC(=O)O[C@@H]1CC(=O)O[C@H](C)C/C=C/C=C/[C@H](OC(C)=O)[C@H](C)C[C@H](CC=O)[C@H](O[C@@H]2O[C@H](C)[C@@H](O[C@H]3C[C@@](C)(O)[C@@H](OC(=O)CC)[C@H](C)O3)[C@H](N(C)C)[C@H]2O)[C@H]1OC | 0.39 (≈ 0.456 µM) | 0.39 (≈ 0.456 µM) | > 100 | 0.39 (≈ 0.456 µM) | 0.78 (≈ 0.911 µM) | 0.2 (≈ 0.234 µM) | > 100 | 100 (≈ 117 µM) | 0.2 (≈ 0.234 µM) | > 100 | 0.39 (≈ 0.456 µM) | 0.78 (≈ 0.911 µM) | 3.13 (≈ 3.66 µM) | 25 (≈ 29.2 µM)
2 | CCC(=O)O[C@@H]1CC(=O)O[C@H](C)C[C@H](O)[C@H](N(C)CCCc2ccncc2)/C=C/[C@H](OC(C)=O)[C@H](C)C[C@H](CC=O)[C@H](O[C@@H]2O[C@H](C)[C@@H](O)[C@H](N(C)C)[C@H]2O)[C@H]1OC | 0.78 (≈ 0.949 µM) | 1.56 (≈ 1.9 µM) | > 100 | 1.56 (≈ 1.9 µM) | 1.56 (≈ 1.9 µM) | 0.39 (≈ 0.474 µM) | > 100 | > 100 | 1.56 (≈ 1.9 µM) | > 100 | 6.25 (≈ 7.6 µM) | 0.1 (≈ 0.122 µM) | 0.39 (≈ 0.474 µM) | 3.13 (≈ 3.81 µM)
3 | CCC(=O)O[C@@H]1CC(=O)O[C@H](C)C[C@H](O)[C@H](N(C)CCCCc2ccccc2)/C=C/[C@H](OC(C)=O)[C@H](C)C[C@H](CC=O)[C@H](O[C@@H]2O[C@H](C)[C@@H](O[C@H]3C[C@@](C)(O)[C@@H](OC(=O)CC)[C@H](C)O3)[C@H](N(C)C)[C@H]2O)[C@H]1OC | 0.39 (≈ 0.377 µM) | 0.39 (≈ 0.377 µM) | > 100 | 1.56 (≈ 1.51 µM) | 0.78 (≈ 0.753 µM) | 0.05 (≈ 0.0483 µM) | > 100 | 12.5 (≈ 12.1 µM) | 0.2 (≈ 0.193 µM) | 100 (≈ 96.6 µM) | 0.2 (≈ 0.193 µM) | 0.78 (≈ 0.753 µM) | 3.13 (≈ 3.02 µM) | 25 (≈ 24.1 µM)
4 | CCC(=O)O[C@@H]1CC(=O)O[C@H](C)C[C@@H]2OC(=O)N(CCCCc3ccccc3)[C@@H]2/C=C/[C@H](OC(C)=O)[C@H](C)C[C@H](CC=O)[C@H](O[C@@H]2O[C@H](C)[C@@H](O[C@H]3C[C@@](C)(O)[C@@H](OC(=O)CC)[C@H](C)O3)[C@H](N(C)C)[C@H]2O)[C@H]1OC | 0.78 (≈ 0.745 µM) | 0.39 (≈ 0.372 µM) | > 100 | 0.39 (≈ 0.372 µM) | 0.78 (≈ 0.745 µM) | 0.2 (≈ 0.191 µM) | > 100 | 100 (≈ 95.5 µM) | 0.2 (≈ 0.191 µM) | > 100 | 0.39 (≈ 0.372 µM) | 3.13 (≈ 2.99 µM) | 6.25 (≈ 5.97 µM) | > 100
5 | CCC(=O)O[C@@H]1CC(=O)O[C@H](C)C[C@@H]2OC(=O)N(Cc3ccccc3)[C@@H]2/C=C/[C@H](OC(C)=O)[C@H](C)C[C@H](CC=O)[C@H](O[C@@H]2O[C@H](C)[C@@H](O[C@H]3C[C@@](C)(O)[C@@H](OC(=O)CC)[C@H](C)O3)[C@H](N(C)C)[C@H]2O)[C@H]1OC | 0.39 (≈ 0.388 µM) | 0.39 (≈ 0.388 µM) | > 100 | 0.39 (≈ 0.388 µM) | 0.78 (≈ 0.776 µM) | 0.2 (≈ 0.199 µM) | > 100 | 100 (≈ 99.5 µM) | 0.2 (≈ 0.199 µM) | > 100 | 0.2 (≈ 0.199 µM) | 1.56 (≈ 1.55 µM) | 3.13 (≈ 3.11 µM) | 25 (≈ 24.9 µM)
6 | CCC(=O)O[C@@H]1CC(=O)O[C@H](C)C[C@@H]2OC(=O)N(CCc3ccccc3)[C@@H]2/C=C/[C@H](OC(C)=O)[C@H](C)C[C@H](CC=O)[C@H](O[C@@H]2O[C@H](C)[C@@H](O[C@H]3C[C@@](C)(O)[C@@H](OC(=O)CC)[C@H](C)O3)[C@H](N(C)C)[C@H]2O)[C@H]1OC | 0.78 (≈ 0.765 µM) | 0.39 (≈ 0.383 µM) | > 100 | 6.25 (≈ 6.13 µM) | 1.56 (≈ 1.53 µM) | 0.2 (≈ 0.196 µM) | > 100 | 50 (≈ 49.1 µM) | 0.2 (≈ 0.196 µM) | > 100 | 0.1 (≈ 0.0981 µM) | 0.78 (≈ 0.765 µM) | 3.13 (≈ 3.07 µM) | 25 (≈ 24.5 µM)
7 | CC[C@H]1OC(=O)[C@H](C)[C@@H](O[C@H]2C[C@@](C)(OC)[C@@H](O)[C@H](C)O2)[C@H](C)[C@@H](O[C@@H]2O[C@H](C)C[C@H](N(C)C)[C@H]2O)[C@](C)(OC)C[C@@H](C)C(=O)[C@H](C)[C@@H](O)[C@]1(C)O [CLARITHROMYCIN] | 0.1 (≈ 0.134 µM) | 0.1 (≈ 0.134 µM) | > 100 | > 100 | 1.56 (≈ 2.09 µM) | 0.025 (≈ 0.0334 µM) | > 100 | > 100 | 0.78 (≈ 1.04 µM) | > 100 | 3.13 (≈ 4.18 µM) | 0.1 (≈ 0.134 µM) | 1.56 (≈ 2.09 µM) | 6.25 (≈ 8.36 µM)
